# Measurements published in ChEMBL document CHEMBL4346701, “Synthesis and biological evaluation of tryptophan-derived rhodanine derivatives as PTP1B inhibitors and anti-bacterial agents” (Eur J Med Chem, 2019).
# Assays:
# [1] = molecular target: T1, Tyrosine-protein phosphatase non-receptor type 2 (Homo sapiens, UniProt P17706); assay: Inhibition of human recombinant GST-tagged TCPTP (catalytic domain […] residues) expressed in Escherichia coli BL21 (DE3) using pNPP as substrate measured for 2 mins by colorimetric analysis
# T1 sequence (P17706 whole entry): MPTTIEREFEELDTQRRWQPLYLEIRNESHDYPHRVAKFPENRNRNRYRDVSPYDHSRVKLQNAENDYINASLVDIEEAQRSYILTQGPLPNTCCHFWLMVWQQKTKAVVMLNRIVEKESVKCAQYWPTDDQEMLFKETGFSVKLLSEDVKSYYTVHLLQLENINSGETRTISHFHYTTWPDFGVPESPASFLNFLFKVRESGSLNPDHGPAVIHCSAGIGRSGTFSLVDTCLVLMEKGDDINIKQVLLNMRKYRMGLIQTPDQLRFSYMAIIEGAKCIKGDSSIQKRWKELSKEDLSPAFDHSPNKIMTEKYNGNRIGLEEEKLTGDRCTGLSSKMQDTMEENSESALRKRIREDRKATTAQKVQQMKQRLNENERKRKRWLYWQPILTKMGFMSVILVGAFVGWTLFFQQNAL
# [2] = molecular target: T2, M-phase inducer phosphatase 2 (Homo sapiens, UniProt P30305); assay: Inhibition of human recombinant GST-tagged CDC25B expressed in Escherichia coli BL21 (DE3) using pNPP as substrate measured for 2 mins by colorimetric analysis
# T2 sequence (P30305 whole entry): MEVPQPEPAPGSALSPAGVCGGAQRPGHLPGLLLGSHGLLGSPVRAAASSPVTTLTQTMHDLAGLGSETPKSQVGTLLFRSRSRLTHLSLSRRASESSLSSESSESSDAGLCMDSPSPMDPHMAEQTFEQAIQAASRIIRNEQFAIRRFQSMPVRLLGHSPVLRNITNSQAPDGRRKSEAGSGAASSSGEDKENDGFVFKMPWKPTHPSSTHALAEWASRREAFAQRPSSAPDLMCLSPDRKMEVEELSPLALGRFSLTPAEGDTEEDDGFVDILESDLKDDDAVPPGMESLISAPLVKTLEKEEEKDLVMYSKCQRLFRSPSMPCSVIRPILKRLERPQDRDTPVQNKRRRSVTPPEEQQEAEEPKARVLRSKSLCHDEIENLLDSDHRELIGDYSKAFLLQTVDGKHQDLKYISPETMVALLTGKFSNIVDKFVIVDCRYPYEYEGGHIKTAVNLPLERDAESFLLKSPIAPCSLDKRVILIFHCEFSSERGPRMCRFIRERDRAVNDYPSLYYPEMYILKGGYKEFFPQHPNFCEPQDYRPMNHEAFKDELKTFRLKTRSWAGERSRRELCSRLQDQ
# In short: (§1)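 pNPP hydrolysis assay. IC50 was derived by regression analysis and given as mean ± SD of three replications.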
# [3] = molecular target: Tyrosine-protein phosphatase non-receptor type 6 (Homo sapiens, UniProt P29350); assay: Inhibition of human recombinant GST-tagged SHP1 (catalytic domain 244 to 570 residues) expressed in Escherichia coli BL21 (DE3) using pNPP as substrate measured for 2 mins by colorimetric analysis; in short: as §1
# [4] = molecular target: T3, Tyrosine-protein phosphatase non-receptor type 11 (Homo sapiens, UniProt Q06124); assay: Inhibition of human recombinant GST-tagged SHP2 (catalytic domain […] residues) expressed in Escherichia coli BL21 (DE3) using pNPP as substrate measured for 2 mins by colorimetric analysis; in short: as §1
# T3 sequence (Q06124 whole entry): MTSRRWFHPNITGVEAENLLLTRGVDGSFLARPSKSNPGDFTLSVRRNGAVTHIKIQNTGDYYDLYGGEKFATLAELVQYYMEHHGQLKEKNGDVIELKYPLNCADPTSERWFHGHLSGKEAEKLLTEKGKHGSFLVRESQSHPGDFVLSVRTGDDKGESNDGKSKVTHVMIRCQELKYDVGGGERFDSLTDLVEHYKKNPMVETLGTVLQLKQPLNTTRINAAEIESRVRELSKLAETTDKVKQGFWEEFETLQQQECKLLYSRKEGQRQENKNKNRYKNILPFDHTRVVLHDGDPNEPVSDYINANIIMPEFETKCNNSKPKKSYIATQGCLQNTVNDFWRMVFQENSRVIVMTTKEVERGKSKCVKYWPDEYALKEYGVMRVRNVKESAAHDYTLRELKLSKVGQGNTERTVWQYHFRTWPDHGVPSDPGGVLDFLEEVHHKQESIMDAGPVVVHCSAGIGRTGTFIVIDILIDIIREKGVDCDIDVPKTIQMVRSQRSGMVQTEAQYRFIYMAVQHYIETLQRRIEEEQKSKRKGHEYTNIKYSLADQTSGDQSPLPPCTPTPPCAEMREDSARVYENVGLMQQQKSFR
# Staphylococcus aureus [5] = assay: Antibacterial activity against Staphylococcus aureus KCTC209 assessed as reduction in bacterial cell growth incubated for 24 hrs by ELISA; format: functional; settings: KCTC209, 24 h
# In short: (§2)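 MICs determined by serial dilution in 96-well microtiter plates. The strain panel included Gram-positive S. aureus strains and multidrug-resistant clinical isolates. Gatifloxacin, moxifloxacin, norfloxacin and oxacillin served as antibacterial positive controls.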
# Staphylococcus aureus [6] = assay: Antibacterial activity against Staphylococcus aureus KCTC503 assessed as reduction in bacterial cell growth incubated for 24 hrs by ELISA; format: functional; settings: KCTC503, 24 h; in short: as §2
# Escherichia coli = assay: Antibacterial activity against Escherichia coli 1924 assessed as reduction in bacterial cell growth incubated for 24 hrs by ELISA; format: functional; settings: Escherichia coli, 1924, 24 h
# In short: (§3)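 MIC determined by serial dilution in 96-well microtiter plates. Strains used were E. coli 1924 and P. aeruginosa 2742 (Gram-negative), S. mutans 3289 (Gram-positive) and the fungus C. albicans 7535. Gatifloxacin, moxifloxacin, norfloxacin and oxacillin served as antibacterial reference agents, and fluconazole as the antifungal reference.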
# Candida albicans = assay: Antifungal activity against Candida albicans 7535 assessed as reduction in bacterial cell growth incubated for 24 hrs by ELISA; format: functional; settings: Candida albicans, 7535, 24 h; in short: as §3
# Staphylococcus aureus [7] = assay: Antibacterial activity against Methicillin-resistant Staphylococcus aureus CCARM 3167 assessed as reduction in bacterial cell growth incubated for 24 hrs by ELISA; format: functional; settings: CCARM 3167, 24 h; in short: as §2
# Homo sapiens [8] = species on record: Homo sapiens; assay: Selectivity ratio of IC50 for human recombinant GST-tagged TCPTP to IC50 for human recombinant GST-tagged PTP1B
# Homo sapiens [9] = species on record: Homo sapiens; assay: Selectivity ratio of IC50 for human recombinant GST-tagged SHP1 to IC50 for human recombinant GST-tagged PTP1B
# Homo sapiens [10] = species on record: Homo sapiens; assay: Selectivity ratio of IC50 for human recombinant GST-tagged SHP2 to IC50 for human recombinant GST-tagged PTP1B
# Tyrosine-protein phosphatase non-receptor type 6, sequence (P29350 whole entry, the tested form may be a part): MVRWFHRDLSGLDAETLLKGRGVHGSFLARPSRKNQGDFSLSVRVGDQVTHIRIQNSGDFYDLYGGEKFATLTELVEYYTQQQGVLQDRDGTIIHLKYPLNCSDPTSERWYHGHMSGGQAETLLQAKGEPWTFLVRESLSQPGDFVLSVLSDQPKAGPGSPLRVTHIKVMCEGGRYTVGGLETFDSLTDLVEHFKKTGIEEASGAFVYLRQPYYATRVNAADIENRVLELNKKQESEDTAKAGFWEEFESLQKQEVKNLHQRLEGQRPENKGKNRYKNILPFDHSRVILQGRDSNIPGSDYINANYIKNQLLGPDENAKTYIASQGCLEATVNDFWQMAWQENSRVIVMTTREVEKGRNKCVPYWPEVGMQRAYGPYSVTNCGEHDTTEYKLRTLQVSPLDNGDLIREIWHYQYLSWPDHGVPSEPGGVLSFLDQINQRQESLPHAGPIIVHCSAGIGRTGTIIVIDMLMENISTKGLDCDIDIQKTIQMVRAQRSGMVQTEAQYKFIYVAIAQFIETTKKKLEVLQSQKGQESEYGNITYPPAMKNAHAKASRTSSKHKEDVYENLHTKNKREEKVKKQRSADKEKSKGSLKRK
SMILES,IC50 [1] [nM],IC50 [2] [nM],IC50 [3] [nM],IC50 [4] [nM],MIC (Staphylococcus aureus [5]) [µg/mL],MIC (Staphylococcus aureus [6]) [µg/mL],MIC (Escherichia coli) [µg/mL],MIC (Candida albicans) [µg/mL],MIC (Staphylococcus aureus [7]) [µg/mL],Ratio IC50 (Homo sapiens [8]),Ratio IC50 (Homo sapiens [9]),Ratio IC50 (Homo sapiens [10])
O=C(O)C(Cc1c[nH]c2ccccc12)N1C(=O)/C(=C/c2ccc3cc(OCc4ccc(Cl)cc4Cl)ccc3c2)SC1=S (stereo unspecified),1830,490,2950,6930,4,4,8,> 64,4,2 to 3,3 to 6,9 to 10
Cc1ccc(COc2ccc3cc(/C=C4\SC(=S)N(C(Cc5c[nH]c6ccccc56)C(=O)O)C4=O)ccc3c2)cc1 (stereo unspecified),1690,830,3990,5810,2,2,2,> 64,2,2 to 3,3 to 6,9 to 10
O=C(O)C(Cc1c[nH]c2ccccc12)N1C(=O)/C(=C/c2ccc3cc(OCc4ccc(Br)cc4)ccc3c2)SC1=S (stereo unspecified),780,320,1110,3800,2,4,8,> 64,4,2 to 3,3 to 6,9 to 10
